Published values of several laboratories.
RPS6KA1: Ribosomal protein S6 kinase alpha-1 (RPS6KA1, Homo sapiens, UniProt Q15418)
RPS6KA1 C-terminal kinase domain: Ribosomal protein S6 kinase alpha-1, C-terminal kinase domain (RPS6KA1, Homo sapiens, UniProt Q15418)
RPS6KA1 N-terminal kinase domain: Ribosomal protein S6 kinase alpha-1, N-terminal kinase domain (RPS6KA1, Homo sapiens, UniProt Q15418)

| SMILES | target | effect on | mode | method | concentration | endpoint | value |
| --- | --- | --- | --- | --- | --- | --- | --- |
| COc1cc(Cl)c(C(=O)N[C@@H](CN[C@H]2CC[C@@H](N)CC2)Cc2ccc(C#N)cc2)cc1-c1ccc(CN[C@H](C)c2ccc(C)cc2)o1 | RPS6KA1 | enzyme activity | inhibitor | – | 1 µM | remaining activity | 85% |
| Nc1ncnc2occ(-c3ccc(NC(=O)Nc4cc(C(F)(F)F)ccc4F)cc3)c12 | RPS6KA1 C-terminal kinase domain | cell-free assay | inhibitor | – | 20 µM | remaining signal | 20% |
| CNC(=O)c1cc(Oc2ccc(NC(=O)Nc3ccc(Cl)c(C(F)(F)F)c3)cc2)ccn1 | RPS6KA1 | enzyme activity | inhibitor | – | 0.3 µM | inhibition | 5% |
| COc1cc2c(Nc3ccc(Br)cc3F)ncnc2cc1OCC1CCN(C)CC1 | RPS6KA1 | cell-free assay | – | – | 0.5 µM | remaining signal | 102% |
| Cc1cc(C)c(-n2ccn3nc(-c4cccnc4)cc23)cc1NC(=O)c1cc(C#N)cc(S(F)(F)(F)(F)F)c1 | RPS6KA1 N-terminal kinase domain | cell-free assay | – | competition with immobilised ligand | 0.1 µM | remaining binding | 97% |
| COc1cc2ncnc(Nc3ccc(Oc4ccccc4)cc3C)c2cc1OC | RPS6KA1 | enzyme activity | inhibitor | – | 1 µM | inhibition | 6% |
| CNCc1ccccc1-c1csc([C@H](C)Nc2nc(C)nc3cc(OC)c(OC)cc23)c1 | RPS6KA1 C-terminal kinase domain | cell-free assay | – | competition with immobilised ligand | 1 µM | remaining binding | 100% |
| CC(C)(C)C(=O)c1sc(NC2CCCCC2)nc1N | RPS6KA1 | enzyme activity | inhibitor | – | 10 µM | remaining activity | 89% |
| CCCCN(CCCC)C(=O)CN1C[C@H](c2cc(OC)c3c(c2)OCO3)[C@@H](C(=O)O)[C@@H]1CC(C)(C)CCC | RPS6KA1 N-terminal kinase domain | cell-free assay | – | competition with immobilised ligand | 1 µM | remaining binding | 97.7% |
| CC(C)(C)c1nc(-c2cccc(NS(=O)(=O)c3c(F)cccc3F)c2F)c(-c2ccnc(N)n2)s1 | RPS6KA1 | enzyme activity | inhibitor | radiometric | 1 µM | remaining activity | 90% |
| C[C@@H]1CCN(c2nccc(-c3cnn4ncccc34)n2)C1 | RPS6KA1 N-terminal kinase domain | binding | – | competition with immobilised ligand | 1 µM | remaining binding | 100% |
| Cc1nccc(COC(=O)N2C[C@@H]3[C@@H](CNC(=O)c4ccc5[nH]nnc5c4)[C@@H]3C2)n1 | RPS6KA1 C-terminal kinase domain | cell-free assay | – | competition with immobilised ligand | 1 µM | remaining binding | 96% |
| FC(F)c1nc2ccccc2n1-c1nc(N2CCOCC2)nc(N2CCOCC2)n1 | RPS6KA1 | enzyme activity | inhibitor | – | 10 µM | remaining activity | 95% |
| CC(C)(O)[C@H]1CC[C@H](Nc2ccc3ncc(-c4cccc(C(F)(F)F)c4)n3n2)CC1 | RPS6KA1 | enzyme activity | inhibitor | – | 1 µM | remaining activity | 72% |
| CC(C)c1ccc(NC(=O)c2cccs2)c(-c2nc3ccccc3[nH]c2=O)c1 | RPS6KA1 | enzyme activity | inhibitor | – | 1 µM | activity vs control | 96% |
| COc1cc(/C=C/C(=O)CC(=O)/C=C/c2ccc(O)c(OC)c2)ccc1O | RPS6KA1 | enzyme activity | inhibitor | – | 1 µM | activity vs control | 53% |
| COc1cc(Nc2cnc(C#N)c(O[C@H](C)CN(C)C)n2)ncc1-c1cnn(C)c1 | RPS6KA1 | enzyme activity | inhibitor | radiometric | 10 µM | remaining activity | 14% |
| CC/C(=N\NC(=O)C(C)Nc1ccccc1)c1ccc(O)c(C)c1O (centres unmarked) | RPS6KA1 | enzyme activity | inhibitor | – | 0.1 µM | inhibition | 36.6% |
| COc1cc2c(N3CCN(C(=O)Nc4ccc(OC(C)C)cc4)CC3)ncnc2cc1OCCCN1CCCCC1 | RPS6KA1 | cell-free assay | – | – | 0.5 µM | remaining signal | 94.8% |
| Cc1ccc(C(=O)NCc2ccsc2)cc1C#Cc1cn(C(C)C)c2ncnc(N)c12 | RPS6KA1 | enzyme activity | inhibitor | – | 1 µM | activity vs control | 101% |
| O=C1NC(=O)c2cc(Nc3ccc(F)cc3)c(Nc3ccc(F)cc3)cc21 | RPS6KA1 | cell-free assay | – | – | 0.5 µM | remaining signal | 97.7% |

| SMILES | target | effect on | mode | method | concentration | endpoint | value |
| --- | --- | --- | --- | --- | --- | --- | --- |
| c1cnn2ncc(-c3ccnc(N4CCC45COC5)n3)c2c1 | RPS6KA1 N-terminal kinase domain | binding | – | competition with immobilised ligand | 1 µM | remaining binding | 90% |
| Cn1c(=O)n(-c2ccc(C(C)(C)C#N)cc2)c2c3cc(-c4cnc5ccccc5c4)ccc3ncc21 | RPS6KA1 | enzyme activity | inhibitor | – | 10 µM | remaining activity | 97% |
| O=C1NC(c2ccccn2)Sc2ccccc21 (centres unmarked) | RPS6KA1 C-terminal kinase domain | cell-free assay | – | competition with immobilised ligand | 1 µM | remaining binding | 100% |
| CNc1cccc2cc(C(=O)Nc3ccc(C(=O)O)cc3)c(=O)[nH]c12 | RPS6KA1 | enzyme activity | inhibitor | – | 10 µM | inhibition | 16% |
| N[C@H]1CCN(c2nccc(-c3cnn4ncccc34)n2)C1 | RPS6KA1 C-terminal kinase domain | binding | – | competition with immobilised ligand | 1 µM | remaining binding | 99% |
| CCS(=O)(=O)c1cc2cc(C[C@@](O)(CC(C)(C)c3ccc(F)cc3C(N)=O)C(F)(F)F)[nH]c2cn1 | RPS6KA1 C-terminal kinase domain | cell-free assay | – | competition with immobilised ligand | 1 µM | remaining binding | 0% |
| CCCCNc1ncc2c(-c3ccc(F)cc3)nn(C[C@H]3CC[C@H](N)CC3)c2n1 | RPS6KA1 C-terminal kinase domain | target engagement in cells | inhibitor | chemoproteomics | 20 mM | inhibition | 63.4% |
| CN(C)c1nccc(-c2cnn3ncccc23)n1 | RPS6KA1 N-terminal kinase domain | binding | – | competition with immobilised ligand | 1 µM | remaining binding | 100% |
| CO[C@H]1CC[C@H](CNc2ccc(S(=O)(=O)NC(=O)c3ccc(N4CCN(CC5=C(c6ccc(Cl)cc6)CC(C)(C)CC5)CC4)cc3Oc3cnc4[nH]ccc4c3)cc2[N+](=O)[O-])CC1 | RPS6KA1 C-terminal kinase domain | cell-free assay | – | competition with immobilised ligand | 1 µM | remaining binding | 73% |
| Cc1ccc(NC(=O)c2ccc(C)c(C(F)(F)F)c2)cc1C#Cc1nn(C2CCC(O)CC2)c2ncnc(N)c12 (centres unmarked) | RPS6KA1 | cell-free assay | – | – | 10 µM | remaining signal | 11% |
| O=C1Nc2ccc(Cl)cc2C1=Cc1cc(Cl)c(O)c(Cl)c1 | RPS6KA1 | cell-free assay | – | – | 0.5 µM | remaining signal | 48.4% |
| CN(C)c1ncc(F)c(-c2cnn3ncccc23)n1 | RPS6KA1 C-terminal kinase domain | binding | – | competition with immobilised ligand | 1 µM | remaining binding | 100% |
| Cc1sc(C(=O)NC2COC2)cc1-n1cc(NC(=O)Nc2c(F)cccc2Cl)cn1 | RPS6KA1 | enzyme activity | inhibitor | – | 10 µM | remaining activity | 93.2% |
| Cn1cncc1C1=CN(c2ncnc3[nH]cnc23)CCS1 | RPS6KA1 | enzyme activity | inhibitor | radiometric | 50 nM | inhibition | 13% |
| CCOc1cc(-c2nncn2C)ccc1Nc1ncc2cc(C)nc(NCC(C)(C)C)c2n1 | RPS6KA1 | enzyme activity | inhibitor | FRET | 1 µM | inhibition | < 15% |
| CCCS(=O)(=O)Nc1ccc(F)c(C(=O)c2c[nH]c3ncc(-c4ccc(Cl)cc4)cc23)c1F | RPS6KA1 | enzyme activity | inhibitor | – | 1 µM | inhibition | < 10% |
| C[C@@H]1CCN(C(=O)CC#N)C[C@@H]1N(C)c1ncnc2[nH]ccc12 | RPS6KA1 | cell-free assay | inhibitor | – | 0.5 µM | remaining signal | 90.9% |
| O=C(Nc1cnn(-c2csc(C(=O)NC3COC3)c2)c1)Nc1c(F)cccc1Cl | RPS6KA1 | enzyme activity | inhibitor | – | 5 µM | remaining activity | 96.3% |
| CCN(CC)CCNC(=O)c1c(C)[nH]c(/C=C2\C(=O)Nc3ccc(F)cc32)c1C | RPS6KA1 | cell-free assay | – | – | 0.5 µM | remaining signal | 28% |
| CC(C)(O)c1cncc(-c2nc3ccc(F)cc3n2C2CC2)c1 | RPS6KA1 C-terminal kinase domain | cell-free assay | – | competition with immobilised ligand | 1 µM | remaining binding | 100% |
